Molecules are shown by their SMILES. Converted amounts (≈) assume the structure as drawn. The source made the active and inactive calls. The calls are words filed in the database; no cut-off is given here. Some results are limits rather than exact numbers.

Experimental findings from ChEMBL document CHEMBL4028867, “Design, Synthesis, and Characterization of N-Oxide-Containing Heterocycles with in Vivo Sterilizing Antitubercular Activity” (J Med Chem, 2017) are described below.

Data set [1] concerns Mycobacterium tuberculosis. Kind of data set: Antitubercular activity against Mycobacterium tuberculosis Erdman infected in BALB/c mouse at 200 mg/kg, po qd dosed via gavage starting at 10 days post-infection and terminated at 29 day post-infection for 5 consecutive days each week and measured 3 day wash-out period at 31 day-postinfection. In kind it is functional, organism-based. The method, boiled down: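 Drug in cholesterol/phospholipid microemulsion was given by oral gavage (200 μL) once daily, 5 days/week, from day 10 to day 29 post-infection; n = 7/group. After a 3-day washout, lungs were homogenized in HBSS-Tween at day 31 and plated on Middlebrook 7H11 for CFU.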

For data set [2], the system named is Mycobacterium tuberculosis. Kind of data set: Up-regulation of […] gene EF-Tu in Mycobacterium tuberculosis H37Rv at 2 times MIC90 after 4 hrs by microarray analysis. It counts as functional.
The subject of data set [3] is Mycobacterium tuberculosis. Briefly: Antitubercular activity against Mycobacterium tuberculosis H37Rv ATCC 27294 under normal pH 6.8 condition. In kind it is functional.
The test system of data set [4] is Mus musculus. Kind of data set: Hepatotoxicity in BALB/c mouse assessed as change in alanine aminotransferase level in plasma at 200 mg/kg, po qd administered via gavage after 10 days. It counts as toxicity, organism-based. As to conditions: in vivo, 240 h.
Data set [5] concerns Mycobacterium tuberculosis. Briefly: Growth inhibition of Mycobacterium tuberculosis H37Rv exposed to plasma from BALB/c mouse treated with 300 mg/kg, po administered through microemulsion vehicle as single oral dose per gavage after 2 hrs by Resazurin microtiter assay. In kind it is functional. As to conditions: read-out: GI. In short, it runs like this:
(§1)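 The microemulsion was 10% cholesterol, 10% phosphatidylcholine/sodium oleate/polyoxyl 40 hydrogenated castor oil (3:6:8) and 80% phosphate buffer pH 7.4. Plasma taken at 0.3, 1, 2 or 4 h was tested by REMA for % Mtb growth inhibition, and plasma level was estimated against the in-vitro REMA MIC.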

A further data set has as its system Staphylococcus aureus. Kind of data set: Antimicrobial activity against Staphylococcus aureus ATCC 29213 at 200 uM incubated for 16 hrs. In kind it is functional.
The subject of data set [6] is Mycobacterium tuberculosis. Kind of data set: Bactericidal activity against Mycobacterium tuberculosis H37Rv ATCC 27294 assessed as colony forming units at 41.24 uM after 48 hrs by time kill analysis. In kind it is functional. In short, it runs like this: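 Time–kill: H37Rv ATCC 27294 exposed to drug at 41.24 μM, alongside INH 0.72 μM, RMP 0.01 μM and MOX 0.88 μM; log10 CFU/mL followed over days. Counts are the mean of three independent assays, ± SD.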

The test system of data set [7] is Mycobacterium tuberculosis. Kind of data set: Up-regulation of heat shock protein genes in Mycobacterium tuberculosis H37Rv at 2 times MIC after 4 hrs by microarray analysis. It counts as functional.
The subject of data set [8] is Mus musculus. Kind of data set: Nephrotoxicity in BALB/c mouse assessed as change in urea level in blood at 200 mg/kg, po qd administered via gavage after 10 days. As to conditions: in vivo, 240 h. It counts as toxicity, organism-based.
Data set [9] relates to Mycobacterium tuberculosis. Briefly: Up-regulation of ATP synthase sub-units genes in Mycobacterium tuberculosis H37Rv at 2 times MIC90 after 4 hrs by microarray analysis. It counts as functional.
For data set [10], the system named is Mycobacterium tuberculosis. Kind of data set: Antitubercular activity against replicating stage Mycobacterium tuberculosis H37Rv ATCC 27294 after 7 days by Resazurin microtiter assay. As to conditions: H37Rv ATCC 27294, 168 h. In kind it is functional. A general note: Resazurin is reduced to fluorescent resorufin, in cell work by metabolically active cells.

Data set [11] concerns Mus musculus. Briefly: Hepatotoxicity in BALB/c mouse assessed as change in alkaline phosphatase level in plasma at 200 mg/kg, po qd administered via gavage after 10 days. It counts as toxicity, organism-based. As to conditions: in vivo, 240 h.
The target of another data set is Cytochrome P450 3A4 (Homo sapiens, UniProt P08684). Kind of data set: Inhibition of CYP3A4 in human liver microsomes in presence of NADPH by LC-MS/MS analysis. In kind it is ADME. (Microsomes from liver hold many membrane-bound enzymes, among them those of drug oxidation.)
The subject of data set [12] is Mycobacterium tuberculosis. Kind of data set: Downregulation of htrA gene in Mycobacterium tuberculosis H37Rv at 2 times MIC90 after 4 hrs by microarray analysis. In kind it is functional.
A short description of data set [13]: Apparent permeability from basolateral to apical side in human Caco2 cells by LC-MS/MS analysis. In kind it is ADME, cell-based. As to conditions: caco-2. The method, boiled down:
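Caco-2 monolayer permeability measured in both directions (apical-to-basolateral and basolateral-to-apical); result given as apparent permeability coefficient Papp in cm/s.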
A general note: Passage across Caco-2 layers is used to estimate intestinal permeability.

Data set [14] is described as follows: Induction of nitric oxide release by Griess assay. In short, it runs like this: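 Griess assay: chemical detection of nitrite ions in solution as indicator of nitric oxide release.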
The test system of a further data set is Candida albicans. Briefly: Antimicrobial activity against Candida albicans ATCC 10231 at 200 uM incubated for 48 hrs. It counts as functional.
The subject of data set [15] is Mus musculus. Kind of data set: Toxicity in BALB/c mouse assessed as behavioral parameter changes (hippocratic screening) at 200 mg/kg, po qd administered via gavage after 10 days. As to conditions: in vivo, 240 h. In kind it is organism-based. In short, it runs like this:
(§2)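 Mice given one daily oral gavage dose of 200 mg/kg body weight for 10 days with daily behavioural monitoring (hippocratic screening); heart, lung, spleen, kidney and liver weights compared with controls by ANOVA and Dunnett's test, p < 0.05.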

The test system of data set [16] is Mycobacterium tuberculosis. Kind of data set: Growth inhibition of Mycobacterium tuberculosis H37Rv exposed to plasma from BALB/c mouse treated with 300 mg/kg, po administered through microemulsion vehicle as single oral dose per gavage after 4 hrs by Resazurin microtiter assay. As to conditions: read-out: GI. In kind it is functional. The method, boiled down: as §1

Data set [17] has as its system Mus musculus. Kind of data set: Toxicity in BALB/c mouse assessed as change in kidney weight at 200 mg/kg, po qd administered via gavage after 10 days. It counts as organism-based. As to conditions: in vivo, 240 h. In short, it runs like this:
as §2

Another data set concerns the target T1, Cytochrome P450 2B6 (Homo sapiens, UniProt P20813).
T1 sequence (P20813 whole entry): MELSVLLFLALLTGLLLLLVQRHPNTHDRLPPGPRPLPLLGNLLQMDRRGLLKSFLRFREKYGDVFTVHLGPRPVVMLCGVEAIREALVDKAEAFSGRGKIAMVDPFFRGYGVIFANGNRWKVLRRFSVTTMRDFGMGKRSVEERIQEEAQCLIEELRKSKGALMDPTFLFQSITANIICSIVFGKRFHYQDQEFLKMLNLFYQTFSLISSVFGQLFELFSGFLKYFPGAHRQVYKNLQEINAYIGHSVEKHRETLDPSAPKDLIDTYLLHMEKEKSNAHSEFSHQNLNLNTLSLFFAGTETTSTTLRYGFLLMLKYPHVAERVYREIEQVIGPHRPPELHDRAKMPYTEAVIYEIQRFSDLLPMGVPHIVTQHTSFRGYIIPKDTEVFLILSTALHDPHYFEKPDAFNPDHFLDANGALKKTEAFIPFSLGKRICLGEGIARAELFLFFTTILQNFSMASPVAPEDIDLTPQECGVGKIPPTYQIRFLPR
Briefly: Inhibition of CYP2B6 in human liver microsomes in presence of NADPH by LC-MS/MS analysis. It counts as ADME.

Data set [18] concerns Mus musculus. Briefly: Hepatotoxicity in BALB/c mouse assessed as change in aspartate aminotransferase level in plasma at 200 mg/kg, po qd administered via gavage after 10 days. It counts as toxicity, organism-based. As to conditions: in vivo, 240 h.
The test system of data set [19] is Mycobacterium tuberculosis. Briefly: Antitubercular activity against Mycobacterium tuberculosis H37Rv ATCC 27294 infected in mouse J774A.1 cells at 1.46 to 23.86 ug/ml after 3 days relative to control. It counts as functional.

Cytochrome P450 3A4, sequence (P08684 whole entry): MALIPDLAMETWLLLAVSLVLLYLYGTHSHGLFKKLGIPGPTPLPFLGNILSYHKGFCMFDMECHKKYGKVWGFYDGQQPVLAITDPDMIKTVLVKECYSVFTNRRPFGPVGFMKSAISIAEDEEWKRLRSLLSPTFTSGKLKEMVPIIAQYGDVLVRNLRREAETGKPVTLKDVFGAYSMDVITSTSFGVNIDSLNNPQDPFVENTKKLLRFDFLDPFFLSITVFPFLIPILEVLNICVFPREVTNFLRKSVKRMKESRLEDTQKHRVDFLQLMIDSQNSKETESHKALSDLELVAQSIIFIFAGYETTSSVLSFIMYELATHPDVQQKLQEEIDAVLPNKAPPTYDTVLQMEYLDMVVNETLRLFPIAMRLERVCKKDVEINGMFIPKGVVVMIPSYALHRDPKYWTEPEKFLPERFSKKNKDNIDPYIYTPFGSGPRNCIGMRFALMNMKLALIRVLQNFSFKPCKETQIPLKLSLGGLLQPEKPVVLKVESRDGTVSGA

The MIC90 is an inhibitory concentration at the 90% level, which refers to growth in some studies and to a panel of isolates in others. Read a high MIC90 as lower susceptibility. What is called IC50 is the concentration that inhibits the measured activity by half. What is called Papp is a coefficient for how fast a substance crosses the barrier. With `O=C(N/N=C/c1ccc2no[n+]([O-])c2c1)c1ccncc1`, the outcome (in data set [1]; in the data set with Staphylococcus aureus; in data set [7]; in data set [14]; with Candida albicans) was inactive. Besides, the result in [2], in data set [9] and in [12] was Active. In addition, the MIC90 in [3] was 5.47 µM (≈ 1.55 µg/mL); in data set [10], 1.1 to 5.84 µM (≈ 0.312 to 1.65 µg/mL). Besides, the Activity result with Mus musculus [4] is listed as “Non-Toxic”; in [6], 6.7 log10CFU/ml; with Mus musculus [8], “Toxic”; with Mus musculus [11], “Non-Toxic”; with Mus musculus [15], “Non-Toxic”; in the data set with Mus musculus [17], “Non-Toxic”. The Activity entry with Mus musculus [18] is “Non-Toxic”. The inhibition in vivo at 300 mg/kg in [5] worked out at 76%; in data set [16] it was 51.3%. The 50% inhibitory concentration (IC50) at Cytochrome P450 3A4 and on Cytochrome P450 2B6 was above 20 µM in each case. Moreover, in data set [13], the Papp was determined as 3.9 ×10⁻⁶ cm/s. For the same compound, in [19], the “inhibition (INH)” value worked out at 90%.
